# Measurements from different studies.
# Compare with care: the assays were run in different laboratories.
# RET: Proto-oncogene tyrosine-protein kinase receptor Ret (RET, Homo sapiens, UniProt P07949)
# RET V804M: Proto-oncogene tyrosine-protein kinase receptor Ret (RET, Homo sapiens, UniProt P07949, V804M)
Structure (SMILES),target,assay,conditions,endpoint,value
COc1ccc(-c2cn3cc(C(=O)N4CC(O)C4)nc3c(=O)n2C)c(F)c1,RET,"enzyme activity, inhibitor, radiometric",0.1 µM,remaining activity,117%
Cn1nc(C(=O)NCc2ccc(C(=O)O)cc2)cc1-c1ccc2[nH]ccc2c1,RET V804M,"cell-free assay, competition with immobilised ligand",0.1 µM,remaining binding,91%
COc1cc(NC(=O)Nc2cc(C)c3nc(NC(=O)c4ccccc4)sc3c2)cc(OC)c1,RET,"enzyme activity, inhibitor, radiometric",0.1 µM,remaining activity,123%
CCCOc1ccc(OC)c(F)c1C(=O)c1ccc(C(=O)N[C@@H]2CNC[C@H]2NC(=O)c2ccc3[nH]ncc3c2)cc1,RET,"enzyme activity, inhibitor",10 µM,remaining activity,1%
Nc1ncnc2occ(-c3ccc(NC(=O)Nc4cc(C(F)(F)F)ccc4F)cc3)c12,RET,cell-free assay,20 µM,remaining signal,0%
COc1ccc(CN2C3CC2CN(c2ccc(-c4cc(OCC(C)(C)O)cn5ncc(C#N)c45)cn2)C3)cn1,RET V804M,"thermal stability, DSF",10 µM,ΔTm,6.4 °C
C[C@H](c1ccnc(Nc2nc3ccc(-c4cc(N(C)C)ncn4)cc3[nH]2)c1)N1CCN(C(=O)CC(F)(F)F)CC1,RET,"cell-free assay, competition with immobilised ligand",0.1 µM,remaining binding,100%
COc1cc(NC(=O)Nc2cc(OC)c3nc(NC(=O)c4ccccc4)sc3c2)cc(OC)c1,RET,"enzyme activity, inhibitor, radiometric",0.1 µM,remaining activity,112%
CO[C@]1(C(=O)N[C@@H](C)c2ccc(-n3cc(F)cn3)nc2)CC[C@H](c2nc(C)cc(Nc3cc(C)[nH]n3)n2)CC1,"Proto-oncogene tyrosine-protein kinase receptor Ret (RET, Homo sapiens, UniProt P07949, L760A)","thermal stability, DSF",10 µM,ΔTm,11.9 °C
CSc1cccnc1N1CCN(Cc2nc3ccccc3[nH]2)CC1,"Proto-oncogene tyrosine-protein kinase receptor Ret (RET, Homo sapiens, UniProt P07949, V804L)","cell-free assay, competition with immobilised ligand",1 µM,remaining binding,98%
